From ChEMBL document CHEMBL1155315, “Towards to hENT1-nucleoside transporter selective imaging agents. Synthesis and in vitro evaluation of the radiolabeled SAENTA analogues” (Bioorg Med Chem Lett, 2009)

Experiments:
[1] = molecular target: T1, Equilibrative nucleoside transporter 1 (Homo sapiens) (UniProt Q99808); test: (§1) Binding affinity to human ENT1 in SK-PC1 cells by flow cytometry; type: cell-based
T1 sequence (whole entry): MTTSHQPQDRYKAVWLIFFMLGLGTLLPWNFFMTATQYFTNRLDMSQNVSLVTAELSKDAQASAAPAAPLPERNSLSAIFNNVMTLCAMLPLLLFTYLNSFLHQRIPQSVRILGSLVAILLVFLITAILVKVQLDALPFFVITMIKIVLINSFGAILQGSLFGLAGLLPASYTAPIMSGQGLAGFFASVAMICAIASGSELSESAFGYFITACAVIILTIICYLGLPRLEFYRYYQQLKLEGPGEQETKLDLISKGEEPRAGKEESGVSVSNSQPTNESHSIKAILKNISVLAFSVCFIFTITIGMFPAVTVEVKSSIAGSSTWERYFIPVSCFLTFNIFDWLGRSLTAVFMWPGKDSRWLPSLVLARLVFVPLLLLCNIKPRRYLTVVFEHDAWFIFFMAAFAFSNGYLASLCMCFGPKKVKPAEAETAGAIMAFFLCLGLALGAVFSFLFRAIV
How it was run: (§2)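 Apparent KD and Bmax of SAENTA-fluorescein on each cell line, from flow-cytometric binding over a range of SAENTA-fluorescein concentrations. Specific binding is total minus nonspecific fluorescence, with nonspecific fluorescence measured in the presence of 7.2 μM NBMPR. Saturation parameters come from curve fitting; Bmax is given as mean fluorescence units per 10^4 cells.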

[2] = molecular target: T2, Equilibrative nucleoside transporter 1 (Homo sapiens, UniProt Q99808); test: as §1; type: cell-based; how it was run: as §2
T2 sequence (Q99808 whole entry): T1 sequence (whole entry)

[3] = molecular target: T1, Equilibrative nucleoside transporter 1 (Homo sapiens); test: (§3) Binding affinity to human ENT1 in MIA-PaCa2 cells by flow cytometry; type: cell-based; how it was run: as §2
[4] = molecular target: T2, Equilibrative nucleoside transporter 1; test: as §3; type: cell-based; how it was run: as §2
[5] = molecular target: T1, Equilibrative nucleoside transporter 1 (Homo sapiens); test: (§4) Binding affinity to human ENT1 in BX-PC3 cells by flow cytometry; type: cell-based; settings: BXPC-3; how it was run: as §2
[6] = molecular target: T2, Equilibrative nucleoside transporter 1; test: as §4; type: cell-based, BXPC-3; how it was run: as §2
[7] = molecular target: T1, Equilibrative nucleoside transporter 1 (Homo sapiens); test: (§5) Binding affinity to human ENT1 in Capan1 cells by flow cytometry; type: cell-based; settings: CAPAN-1; how it was run: as §2
[8] = molecular target: T2, Equilibrative nucleoside transporter 1; test: as §5; type: cell-based, CAPAN-1; how it was run: as §2
[9] = molecular target: T1, Equilibrative nucleoside transporter 1 (Homo sapiens); test: (§6) Binding affinity to human ENT1 in panc1 cells by flow cytometry; type: cell-based; how it was run: as §2
[10] = molecular target: T2, Equilibrative nucleoside transporter 1; test: as §6; type: cell-based; how it was run: as §2
[11] = molecular target: T1, Equilibrative nucleoside transporter 1 (Homo sapiens); test: (§7) Binding affinity to human ENT1 in HL60 cells by flow cytometry; type: cell-based; settings: HL-60; how it was run: as §2
[12] = molecular target: T2, Equilibrative nucleoside transporter 1; test: as §7; type: cell-based, HL-60; how it was run: as §2
[13] = molecular target: T2, Equilibrative nucleoside transporter 1; test: Displacement of SAENTA-fluorescein from human ENT1 in HL60 cells by flow cytometry; type: cell-based, HL-60
How it was run: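 HL60 cells were preincubated with the inhibitor, then exposed to 50 nM SAENTA-fluorescein and analysed by flow cytometry (example inhibitor levels 5, 25 and 50 nM). IC50 is the concentration inhibiting 50% of SAENTA-fluorescein binding, from nonlinear regression of inhibitor concentration–fluorescence curves. Ki = IC50/(1+[S]/KD), using the SAENTA-fluorescein concentration and KD.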

Bmax [1] [MFU] | Kd [2] [pM] | Bmax [3] [MFU] | Kd [4] [pM] | Bmax [5] [MFU] | Kd [6] [pM] | Bmax [7] [MFU] | Kd [8] [pM] | Bmax [9] [MFU] | Kd [10] [pM] | Bmax [11] [MFU] | Kd [12] [pM] | IC50 [13] [pM] | Ki [13] [pM] | SMILES
2.6 | 400 | 30.7 | 910 | 6.7 | 360 | 9.5 | 320 | 49.8 | 3800 | 21.1 | 260 | – | – | O=C(CCCCCNC(=O)c1ccc2c(c1)C(=O)OC21c2ccc(O)cc2Oc2cc(O)ccc21)NCCSC[C@H]1O[C@@H](n2cnc3c(NCc4ccc([N+](=O)[O-])cc4)ncnc32)[C@H](O)[C@@H]1O
– | – | – | – | – | – | – | – | – | – | – | – | 1400 | 18 | O=C(CCCCCNC(=O)c1cccc(I)c1)NCCSC[C@H]1O[C@@H](n2cnc3c(NCc4ccc([N+](=O)[O-])cc4)ncnc32)[C@H](O)[C@@H]1O
– | – | – | – | – | – | – | – | – | – | – | – | 5100 | 64 | O=C(CCCCCNC(=O)c1ccc(F)cc1)NCCSC[C@H]1O[C@@H](n2cnc3c(NCc4ccc([N+](=O)[O-])cc4)ncnc32)[C@H](O)[C@@H]1O
